Measurements: ChEMBL document CHEMBL4673252, “Discovery and Early Clinical Development of Isobutyl 1-[8-Methoxy-5-(1-oxo-3H-isobenzofuran-5-yl)-[1,2,4]triazolo[1,5-a]pyridin-2-yl]cyclopropanecarboxylate (LEO 39652), a Novel "Dual-Soft" PDE4 Inhibitor for Topical Treatment of Atopic Dermatitis” (J Med Chem, 2020)

What was measured:
[1] = Clearance in human liver microsomes at 0.5 uM incubated for 40 mins in presence of NADPH by LC-MS/MS analysis; format: ADME, Microsome; details: read-out: CLH
In short: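 Human liver microsomes (0.5 mg/mL) with 1 mM NADPH and 0.5 μM test compound, incubated for 40 min. Samples were taken before NADPH and at 5, 10, 20, 40 min, quenched with cold acetonitrile containing internal standard, and analysed by LC-MS/MS. Control incubations in buffer and without NADPH. Apparent clearance was calculated from depletion.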

[2] = Half life in human whole blood at 0.1 uM by LC-MS/MS analysis; format: ADME, tissue-based
[3] = Half life in human keratinocytes at 1 uM by LC-MS/MS analysis; format: ADME, cell-based, Keratinocyte
In short: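 Plated human epidermal keratinocytes (1 × 10⁴ cells/well) with 1 μM compound in duplicate for up to 24 h; sampled at 0, 1, 2, 4, 24 h, acetonitrile precipitation, LC-MS/MS. Controls in growth medium. Half-life reported.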

Phosphodiesterase 4 = Phosphodiesterase 4 (Homo sapiens, UniProt P27815+Q08499+Q07343+Q08493); experiment: Inhibition of PDE4 (unknown origin); format: protein assay
[4] = Drug exposure in skin of Gottingen mini pig at 0.25% dosed topically as monoglyceride cream measured after 24 hrs by LC-MS/MS analysis; format: ADME, organism-based, Sus scrofa domesticus, Skin of body; details: in vivo, topical_or_ocular
In short: (§1)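 Female Göttingen minipigs received single topical application of 1 or 2.5 mg/g monoglyceride cream at 10 μL/cm² over 4 cm² of belly/flank; excess removed. At 24 h sites were tape stripped (2 + 10 strips), 8 mm punch biopsies were taken and snap frozen, then homogenized, acetonitrile precipitated and analysed by LC-MS/MS; n = 2.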

[5] = Drug exposure in skin of Gottingen mini pig at 0.1% dosed topically as monoglyceride cream measured after 24 hrs by LC-MS/MS analysis; format: ADME, organism-based, Sus scrofa domesticus, Skin of body; details: in vivo, topical_or_ocular; in short: as §1
[6] = Clearance in human hepatocytes at 10 uM by UPLC/TOF-MS analysis; format: ADME, cell-based, Hepatocyte
[7] = Clearance in mini pig hepatocytes at 10 uM by UPLC/TOF-MS analysis; format: ADME, cell-based, Sus scrofa domesticus, Hepatocyte; details: read-out: CLH
[8] = Drug exposure in human assessed as ratio of drug level to total AUC at 0.25% of Isobutyl 1-[8-Methoxy-5-(1-oxo-3H-isobenzofuran-5-yl)-[1,2,4]-triazolo[1,5-a]pyridin-2-yl]cyclopropanecarboxylate dosed via topical administration in lipid cream; format: ADME, organism-based; details: in vivo, topical_or_ocular
[9] = Drug exposure in Isobutyl 1-[8-Methoxy-5-(1-oxo-3H-isobenzofuran-5-yl)-[1,2,4]-triazolo[1,5-a]pyridin-2-yl]cyclopropanecarboxylate dosed cynomolgus monkey assessed as ratio of drug level to total AUC; format: ADME, organism-based, Macaca fascicularis; details: in vivo
In short: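 Blood was drawn at 0.25–24 h after infusion start and 6, 12, 24 h after infusion end into EDTA-K3, then plasma stabilized with ascorbic acid. LC-MS/MS quantification of parent and metabolites; noncompartmental PK.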

[10] = Drug exposure in of Isobutyl 1-[8-Methoxy-5-(1-oxo-3H-isobenzofuran-5-yl)-[1,2,4]-triazolo[1,5-a]pyridin-2-yl]cyclopropanecarboxylate dosed Gottingen mini pig assessed as ratio of drug level to total AUC at 0.5 to 2 mg/kg, iv measured up to 24 hrs by LC-MS/MS analysis; format: ADME, organism-based, Sus scrofa domesticus; details: in vivo, dose 0.5-2 mg/kg
[11] = Cmax in cynomolgus monkey at 30 mg/kg, sc dosed as single administration; format: ADME, organism-based, Macaca fascicularis; design: route subcutaneous, dose 30 mg/kg; details: in vivo
In short: (§2)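 Single subcutaneous dose of 30 mg/kg.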

[12] = AUC (0 to 24 hrs) in cynomolgus monkey at 30 mg/kg, sc dosed as single administration; format: ADME, organism-based, Macaca fascicularis; design: time < 24 hr, route subcutaneous, dose 30 mg/kg; details: in vivo; in short: as §2
[13] = Half life in mini pig whole blood at 0.1 uM by LC-MS/MS analysis; format: ADME, tissue-based, Sus scrofa domesticus
[14] = Half life in rat whole blood at 0.1 uM by LC-MS/MS analysis; format: ADME, tissue-based
[15] = Drug exposure in of Isobutyl 1-[8-Methoxy-5-(1-oxo-3H-isobenzofuran-5-yl)-[1,2,4]-triazolo[1,5-a]pyridin-2-yl]cyclopropanecarboxylate dosed Sprague-Dawley rat assessed as ratio of drug level to total AUC at 0.075 mg/kg, iv measured up to 30 mins by LC-MS/MS analysis; format: ADME, organism-based; details: in vivo, 0.5 h
In short: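 Male Sprague Dawley rats (n = 3) received a single iv injection of 0.075 mg/kg (50 μg/mL, 1.5 mL/kg) in 20% cyclodextrin. Blood was taken from the tongue vein at 1, 3, 6, 9, 12, 15 and 30 min into lithium-heparin, diluted 1:1 with heparin water, and analysed by LC-MS/MS for parent and metabolites.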

[16] = Cmax in human patient with atopic dermatitis at 0.25% dosed topically as lipid cream; format: ADME, organism-based; design: dose 0.25 %; details: in vivo, topical or ocular
[17] = AUC (0 to 24 hrs) in human patient with atopic dermatitis at 0.25% dosed topically as lipid cream; format: ADME, organism-based; design: time < 24 hr, dose 0.25 %; details: in vivo, topical or ocular

SMILES | CLint scaled at 0.5 µM [1] [mL/min/kg] | half-life at 0.1 µM [2] [h] | half-life at 1 µM [3] [h] | other results
COc1ccc(-c2ccc3c(c2)COC3=O)n2nc(C3(C(=O)OC[C@H](C)CO)CC3)nc12 | 66 | < 0.167 | > 12 | 
CC[C@H](C)OC(=O)C1(c2nc3c(OC)ccc(-c4ccc5c(c4)COC5=O)n3n2)CC1 | > 200 | 0.183 | > 12 | 
COc1ccc(-c2ccc3c(c2)COC3=O)n2nc(C3(C(=O)OC4CCCC4)CC3)nc12 | > 200 | 0.283 | 12 | 
COc1ccc(-c2ccc3c(c2)COC3=O)n2nc(C3(C(=O)OC4CCCCC4)CC3)nc12 | > 200 | 0.383 | > 12 | 
COC(=O)c1ccc(-c2ccc(OC)c3nc(C4(C(=O)NCC(C)C)CC4)nn23)cc1 | > 200 |  | 9 | 
COc1ccc(-c2cccc(C#N)c2)n2nc(C3(CCC(=O)O)CC3)nc12 | 16 |  |  | 
CCCNC(=O)COc1c(C(=O)Cc2c(Cl)cncc2Cl)ccc(OC)c1OC |  |  |  | IC50 (Phosphodiesterase 4): 2.8 nM; Drug uptake [4]: 26 µM; Drug uptake [5]: 14 µM
COc1ccc(-c2ccc3c(c2)COC3=O)n2nc(C3(C(=O)OCC(C)(C)O)CC3)nc12 | 66 | 0.2 | > 12 | CLhep predicted at 10 µM [6]: 16 mL/min/kg; CLint scaled at 10 µM [7]: > 26 mL/min/kg; Drug uptake ([8]; BLD = below limit of detection): Bld; Drug uptake [9]: 0.1%; Drug uptake ([10]; BLD = below limit of detection): Bld; Cmax ([11]; BLD = below limit of detection): Bld; AUC ([12]; 24 h, BLD = below limit of detection): Bld
COc1ccc(-c2ccc3c(c2)COC3=O)n2nc(C3(C(=O)OC4CCC4)CC3)nc12 | > 200 | < 0.167 | > 9 | 
COc1ccc(-c2ccc(C(=O)O)c(CO)c2)n2nc(C3(C(=O)O)CC3)nc12 | < 11 | > 1 | > 12 | half-life at 0.1 µM [13]: > 1 h; half-life at 0.1 µM [14]: > 1 h; CLhep predicted at 10 µM [6]: < 5.2 mL/min/kg; CLint scaled at 10 µM [7]: < 10 mL/min/kg; Drug uptake [8]: 71%; Drug uptake [9]: 13%; Drug uptake [10]: 23%; Drug uptake [15]: 14%; Drug uptake [4]: 6 µM; Drug uptake [5]: 3 µM; Cmax ([11]; read-out: Cmax): 407 ng/mL; Cmax [16]: 1.89 ng/mL; AUC(0-t) at 24 h [12]: 1300 ng·h/mL; AUC(0-t) at 24 h [17]: 24.7 ng·h/mL
COc1ccc(-c2cccc(C#N)c2)n2nc(C3(CO)CC3)nc12 | < 10 |  |  | 
COc1ccc(-c2ccc3c(c2)COC3=O)n2nc(C3(C(=O)OC(C)C)CC3)nc12 | 97 | 0.183 | > 12 | 
COc1ccc(-c2cccc(C#N)c2)n2nc(C3(CCCO)CC3)nc12 | 33 |  |  | 
COc1ccc(-c2cccc3c2COC3=O)n2nc(C3CC3)nc12 | < 10 | 0.25 | > 12 | 
COC(=O)c1cccc(-c2ccc(OC)c3nc(C4CC4)nn23)c1 | > 200 | > 1 | > 12 | 
COc1ccc(-c2ccc3c(c2)COC3=O)n2nc(C3(C(=O)O[C@H]4CCOC4)CC3)nc12 | 77 | < 0.167 | > 12 | 
COc1ccc(-c2ccc3c(c2)COC3=O)n2nc(C3(C(=O)OC[C@@H](C)CO)CC3)nc12 | 64 | < 0.167 | > 12 | 
COC(=O)C1(c2nc3c(OC)ccc(-c4ccc5c(c4)COC5=O)n3n2)CC1 | 193 | < 0.167 | > 12 | 
CCCCOC(=O)C1(c2nc3c(OC)ccc(-c4ccc5c(c4)COC5=O)n3n2)CC1 | > 200 | 0.333 | 10 | 
